# Bioassay records as filed in PubChem BioAssay.
# The sample as a whole holds a higher share of hits than the screen did.
# CHOP UPR activ: activators of apoptotic CHOP UPR arm, primary screen, cell-based, CHO-CHOP luciferase reporter, luminescence, uHTS. UPR activation; percent of tunicamycin response over DMSO baseline. activation, % at 10 µM. hit rate 0.34% among 330,000;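 active = at 10 µM dose, activation of 40% or more, normalized to positive control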;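 also: 100% = tunicamycin at 10 µg/mL and 0% = DMSO alone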
#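 Evaluation: % reporter activation, DMSO baseline versus tunicamycin full activation; System: CHO-CHOP luciferase reporter cell line; Input: 500 cells/well; Incubation: 6 h compound treatment, 37 °C; Measured by: Steady-Glo luciferase luminescence; Dosing: one dose, 10 µM in 0.5% DMSO; Buffer or medium: F12 medium, 10% FBS; Benchmarks: positive tunicamycin 10 µg/mL, negative DMSO alone.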
# XBP1 UPR activ: activators of adaptive XBP1 UPR arm, primary screen, cell-based, CHO-XBP1 luciferase reporter, luminescence, uHTS; activation, % at 20 µM; IRE1-XBP1 UPR activation; percent of tunicamycin response, DMSO as zero; hit rate 0.33% among 330,000; AID 463104, 2010;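 active = versus positive control, 20 µM dose yields 30% or more activation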;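 also: 100% = tunicamycin at 10 µg/mL and 0% = DMSO only wells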
#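 Material – CHO cell line with stable XBP1 luciferase reporter · Buffer or medium – F12 plus 10% FBS · Compound – single point, 20 µM final compound, 1% DMSO · Schedule – 16-18 h cell attachment at 37 °C, then 6 h compound exposure · Signal – Steady-Glo luminescence read · Benchmarks – high control tunicamycin 10 µg/mL final, low control DMSO vehicle only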
# pCIP destab: p/CIP-EGFP fusion destabilizers, primary screen, fluorescence, F442A cells; Q05BA5; 16 h; decrease of EGFP signal, % at 10 µM; hit rate 0.01% among 290,000; AID 1984, 2009;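 active = EGFP signal decrease of at least 30% at 10 µM or well 3 SD below plate mean, unless failing retest; inactive = the rest, including hits failing retest or dose response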
# Dynein transport: inhibitors of GR-EGFP nuclear translocation, primary screen, dynein cargo transport inhibitor project, imaging, high-content, 3617.4 mouse cells; test concentration mostly 20 µM; stimulated with dexamethasone, 1 µM; active compounds read low; z-score, hits read low; hit rate 0.47% among 220,000;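 active = plate z-score of nuclear minus cytoplasmic receptor signal below a set negative limit, without overly bright fluorescence or cell loss, cut at about -3.5 in these data, passing the limit was not always enough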;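 also: z-score of nuclear minus cytoplasmic ring GR-EGFP intensity difference per well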
#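 medium = tetracycline-free induction medium containing charcoal-stripped FBS | also added = 1.0 µM final dexamethasone stimulus | schedule = 48 h induction, 1 h compound, 30 min dex at 37 °C | technique = fixed, Hoechst-stained cells imaged at 10x for EGFP | measure = GR-EGFP nuclear translocation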
# B2AR ag: beta2AR agonists driving receptor internalization, primary screen, cell-based, FAP fluorogen, flow cytometry; hit rate 0.43% among 340,000; response, % (no concentration beside the values); Beta-2 adrenergic receptor (Homo sapiens), P07550; Am2.2-beta2AR cells;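 active = response above a set limit, near 3 SD of response in nonfluorescent compounds, cut at about 42% in these data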
# CHOP inhibitor: inhibitors of CHOP promoter induction, primary screen, cell-based, unfolded protein response, luciferase reporter. AID 2732, 2010. inhibition, % at 10 µM. CHO-K1 CHOP-promoter luciferase, tunicamycin-induced, 15-18 h. hit rate 3.8% among 220,000;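 active = compounds that reduced the stress-induced luciferase reporter signal by more than about 70% of percent inhibition, limit read from the data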;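 also: 0% = tunicamycin plus vehicle and 100% = wells without tunicamycin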
# * = called active by the depositor; . = no result given.
SMILES,CHOP UPR activ,XBP1 UPR activ,pCIP destab,Dynein transport,B2AR ag,CHOP inhibitor
Cc1cc(C)c2cc(CN(Cc3ccco3)C(=S)NCC3CCCO3)c(=O)[nH]c2c1 (stereo unspecified),-3,-3,3,-1.2,-5,7
CCCCc1nnc(NC(=O)C(C)Sc2nc(O)c(Cc3ccccc3)c(=O)[nH]2)s1 (stereo unspecified),1,-1,-8,2.7,8,2
COc1cc2cc(C(c3nnnn3C3CCCCC3)N(C)C3CCCCC3)c(=O)[nH]c2cc1OC (stereo unspecified),2,10,-24,-0.41,5,84*
O=C(C[C@@H]1C/C=C\C[C@@H](Cc2ccc(F)cc2)C(=O)OCCNC1=O)N[C@H](CO)Cc1ccccc1,-1,0,.,.,0,.
O=C(Cc1ccccn1)c1ccc(Cl)cc1,6,3,.,.,-1,.
Cc1cccc(/C=N/n2c(-c3cc(-c4ccccc4)n[nH]3)n[nH]c2=S)c1,5,0,-2,-0.89,-1,75*
COc1ccc(CSCCNC(=S)Nc2ccccc2)cc1Cl,-1,-2,-28,0.67,4,29
CCCCCCC(=O)NNC(=O)c1c(O)c2ccccc2n(CC)c1=O,-1,-2,-10,-0.3,10,93*
CCN(CC(=O)NCc1cccs1)C(=O)c1cccc(Cl)c1,0,0,.,.,3,.
CCOC(=O)C1(CC2CCCCO2)CCN(Cc2cc(F)ccc2-n2cccn2)CC1 (stereo unspecified),-1,0,-1,-1.1,3,76*
O=C(CN(c1cccc([N+](=O)[O-])c1)S(=O)(=O)c1ccccc1)NCc1cccnc1,1,-2,0,.,-4,.
Nc1cc(=O)nc(SCC(=O)Nc2ccccc2)n1-c1ccccc1,-1,0,7,-0.72,-5,11
NC(=O)C1CCN(CC(=O)Nc2ccccc2C(=O)NC2CC2)CC1,-2,1,.,.,8,.
O=C(Nc1ccc([N+](=O)[O-])cc1)C(=O)Nc1cccc(C(=O)O)c1,-10,-7,4,-0.23,-1,102*
CSC1=N/C(=C\c2c(F)cccc2Cl)C(=O)S1,-3,1,-24,-1.4,2,74*
Cc1cccc(NC(=O)C(Cc2ccccc2)c2nn[nH]n2)c1C (stereo unspecified),-1,-3,-4,.,3,.
C/C(=N\NC(=O)CNc1cccc(C(F)(F)F)c1)c1cccc(Br)c1,1,-1,0,-0.18,-10,68
CC(C)(C)NC(=O)NC(=O)COC(=O)c1ccc(OC(F)(F)F)cc1,3,-1,-10,-0.15,-1,81*
O=C(CCc1ccccc1)N=C1SC2CS(=O)(=O)CC2N1Cc1ccccc1 (stereo unspecified),2,2,7,.,3,.
O=C(CN1CCOCC1)Nc1ccc(NC(=O)c2ccccc2F)cc1,1,-3,1,.,-3,.
COc1cc2c(=O)n(Cc3ccccc3)c(=O)n(CC(=O)NCc3ccco3)c2cc1OC,.,.,-4,-0.1,32,71*
Cn1cccc1Cc1nnc(SCC(=O)Nc2cccc(Cl)c2)n1-c1ccc(F)cc1,0,-1,-4,1,-6,75*
CC1CC2C3CCC4=CC(=O)C=CC4(C)[C@@]3(Cl)C(O)CC2(C)C1(O)C(=O)CO (stereo partly specified),2,-3,.,.,-5,.
CCOC(=O)c1c(NC(=O)C(C)NCc2ccco2)sc2c1CCC(C)C2 (stereo unspecified),-2,-3,2,0.98,5,73*
COC(=O)c1ccc(NC(=O)c2cc(-c3ccncc3)nc3ccccc23)cc1,0,-3,.,.,5,.
SMILES,CHOP UPR activ,XBP1 UPR activ,pCIP destab,Dynein transport,B2AR ag,CHOP inhibitor
COc1ccc(S(=O)(=O)N(C(=O)c2ccco2)c2cc3sc(=O)oc3c3ccccc23)cc1,0,0,-6,-0.095,28,85*
CC(C)COC(=O)N(C)c1ccc(C(O)(C(F)(F)F)C(F)(F)F)cc1,7,8,-3,-0.75,1,93*
COc1ccc(CNc2nc3c(c(=O)n(Cc4ccc(Br)cc4)c(=O)n3C)n2C)cc1,2,-4,-5,-0.28,5,73*
CC1(c2ccccc2)CC(C)(C)N(C(N)=O)c2ccccc21 (stereo unspecified),1,-2,-9,.,40,.
CN(C)/C=N/C(=S)Nc1ccccc1F,1,4,-5,0.18,51*,-32
O=C1CN(C(=O)CNC(=O)c2ccc(Cl)cc2Cl)CCN1,1,2,-2,.,-2,.
Cc1cc(NC(=O)c2cc3n(n2)C(C(F)(F)F)CC(c2ccco2)N3)n(-c2ccccc2)n1 (stereo unspecified),-1,-3,-9,-0.17,-16,76*
Cc1ccc(-c2nnnn2-c2ccc(C)cc2)cc1,1,1,2,0.12,-4,7
CN(C)CCCN(C(=O)CCc1ccccc1)c1nc2ccc(F)cc2s1,2,2,2,0.13,0,18
CCCCC(=O)N/N=C/c1ccc(Sc2cccc3cccnc23)o1,0,16,0,-0.85,49*,40
COc1ccc(-c2nsc3c(N4CCCCC4C)ncnc23)cc1 (stereo unspecified),-9,-11,-12,-0.92,2,93*
CCOC(=O)c1c(C)[nH]c(C)c1S(=O)(=O)N1c2ccccc2CC1C (stereo unspecified),1,-4,-4,.,7,.
O=C(NCC1CCCO1)C1CCN(S(=O)(=O)c2ccc(Br)cc2)CC1 (stereo unspecified),0,-3,-19,.,-4,.
C[C@@H]1CC=C[C@H]2[C@H]1C(=O)N(Cc1ccccc1)[C@H]2c1ccc(F)c(Br)c1,.,.,-8,-1.5,.,76*
CCc1cccc2c(SCC(=O)NCC3CCCO3)nc(-c3ccc(F)cc3)nc12 (stereo unspecified),2,0,-16,-0.4,7,79*
Cc1cc(C)c(C(=O)COC(=O)c2cc([N+](=O)[O-])ccc2NCCO)cc1C,-1,-1,8,-0.28,2,22
COc1ccc(-c2nc(N)ncc2Oc2ccccc2Br)c(O)c1,-1,0,-8,0.88,14,88*
O=C(CC(=O)c1cc(Cl)ccc1O)c1ccccc1,19,3,-12,0.15,12,110*
CCOC(=O)c1c(CC(C)C)csc1/N=C/C1C(=O)CC(C)(C)CC1=O,-1,5,-4,-0.22,-10,72*
O=C(NCC(=O)N(c1ccccc1)C(C(=O)NC1CCCCC1)c1cccnc1)c1cccs1 (stereo unspecified),-2,-1,-14,0.063,-11,86*
